Compounds with a hit are over-represented: about 1.8% of the library has one in this group of screens.
NSD2 HMT inh: NSD2 (human) methyltransferase inhibition; O96028; NSD2 peptide methylation, AlphaScreen, 120 min; inhibition, % at 12.5 µM; actives 0.54% (n = 310,000); AID 743445; in the data active = inhibition above about 50%
MBD2 inh: MBD2-methylated oligo binding inhibition; AID 686964; TR-FRET, MBD2 binding to methylated oligonucleotide; Q9UBB5; inhibition, % at 4.4 µM; actives 0.31% (n = 370,000); in the data active = inhibition above about 13%
UHRF1 MBD2 ctr: UHRF1 methyl-DNA binding inhibition; UHRF1 binding to methylated oligo, TR-FRET; inhibition, % at 4.4 µM; actives 0.75% (n = 370,000); AID 687016; in the data active = inhibition above about 21%;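 note: UHRF1 SRA domain binding a hemimethylated CpG hairpin DNA probe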
Casp6 inh: inhibitors of human caspase-6 | P55212 | purified caspase-6, Z-VEID-R110 cleavage fluorescence | inhibition, % at 12.5 µM | actives 0.53% (n = 350,000) | AID 686996;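 active = mean inhibition across replicates at least about 35%, with every replicate also reaching that limit, limit read from the data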
Target sequence (P55212 24-179 limits assumed): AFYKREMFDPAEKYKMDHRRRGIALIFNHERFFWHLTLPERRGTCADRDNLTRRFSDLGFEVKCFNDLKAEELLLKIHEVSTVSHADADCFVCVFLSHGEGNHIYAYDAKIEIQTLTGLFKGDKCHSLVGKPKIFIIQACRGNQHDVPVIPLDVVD
Target sequence (P55212 194-293 limits assumed): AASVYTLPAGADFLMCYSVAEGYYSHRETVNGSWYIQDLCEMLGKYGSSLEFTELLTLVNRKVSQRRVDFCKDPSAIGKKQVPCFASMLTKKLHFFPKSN
TDP2 absorb: blocks human TDP2 phosphodiesterase activity. O95551. recombinant TDP2, T5PNP hydrolysis, p-nitrophenol absorbance 415 nm. inhibition, % at 12.8 µM. actives 0.34% (n = 370,000);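 active = inhibition above the mean of all tested compounds plus 3 SD, set per campaign, cut at about 25% in these data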
Target sequence (O95551 whole entry, looked up): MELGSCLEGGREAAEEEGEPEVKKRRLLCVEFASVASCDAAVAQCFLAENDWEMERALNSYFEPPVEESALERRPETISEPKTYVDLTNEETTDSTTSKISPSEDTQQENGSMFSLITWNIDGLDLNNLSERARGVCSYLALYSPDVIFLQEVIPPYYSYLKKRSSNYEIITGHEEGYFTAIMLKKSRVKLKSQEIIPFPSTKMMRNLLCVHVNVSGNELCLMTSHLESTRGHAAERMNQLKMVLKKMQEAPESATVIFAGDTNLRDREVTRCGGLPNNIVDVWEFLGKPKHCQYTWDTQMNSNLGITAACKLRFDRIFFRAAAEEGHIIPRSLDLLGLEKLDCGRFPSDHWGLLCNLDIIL
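test system = human TDP2 enzyme | input = TDP2 enzyme at 120 nM final | medium = 50 mM Tris-HCl pH 7.5 with Mg2+, KCl, DTT, BSA | also added = T5PNP substrate, 5 mM | times = 2 h at 37 °C | technique = epi absorbance | benchmarks = high control without enzyme, low control DMSO plus TDP2 | replication = each compound tested once, singlicate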
LEDGF integ inh: blocks HIV-1 LEDGF/p75-dependent DNA integration. AID 743269. actives 0.64% (n = 370,000). inhibition, % at 3.7 µM. TR-FRET IN-LEDGF/p75 DNA integration, Eu/Cy5;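 active = inhibition above the screen-wide mean plus 3 SD, cut at about 13% in these data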;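 note: signal is the Cy5 over europium emission ratio at 671 and 618 nm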
Numbers stand for hits; ! = a repeat was not active.

For COc1ccc(CNC(=O)N(C)C[C@H]2OCc3ccccc3-c3c(n(C)c4ccccc34)C(=O)N([C@@H](C)CO)C[C@@H]2C)cc1 the results were Casp6 inh inactive.
O=C(C[C@@H]1CC[C@@H]2[C@H](COC[C@H](O)CN2S(=O)(=O)c2ccccc2F)O1)NCc1ccccc1Cl was read as Casp6 inh inactive.
`Cc1ccc(CNC(=O)Cc2ccc(-n3cccc3)cc2)cc1` gave NSD2 HMT inh inactive, MBD2 inh inactive, UHRF1 MBD2 ctr inactive, TDP2 absorb inactive and LEDGF integ inh inactive.
Screening CO[C@@H]1CN(C)C(=O)c2cc(NC(=O)C3CC3)ccc2OC[C@H](C)N(Cc2ccc(F)cc2)C[C@H]1C returned Casp6 inh inactive.
Screening Cc1nc2scc(C)n2c(=O)c1S(=O)(=O)N1CCN(c2ccccc2)CC1 returned NSD2 HMT inh inactive, MBD2 inh inactive, UHRF1 MBD2 ctr inactive, Casp6 inh inactive, TDP2 absorb inactive and LEDGF integ inh inactive.
Screening COc1ccc(C2=NN(C)C(=NCc3ccccc3)SC2)cc1 returned NSD2 HMT inh inactive, MBD2 inh inactive, UHRF1 MBD2 ctr inactive, Casp6 inh inactive, TDP2 absorb inactive and LEDGF integ inh inactive.
Screening Nc1ccn([C@@H]2O[C@H](C(=O)Nc3cc(C(F)(F)F)cc(C(F)(F)F)c3)[C@@H](O)[C@H]2O)c(=O)n1 returned MBD2 inh inactive, UHRF1 MBD2 ctr inactive, Casp6 inh inactive, TDP2 absorb inactive and LEDGF integ inh inactive.
Screening CC(C)CCn1c(SCC(=O)Nc2ccccc2C(F)(F)F)nc2nccnc2c1=O returned NSD2 HMT inh inactive, MBD2 inh inactive, UHRF1 MBD2 ctr 22, Casp6 inh inactive, TDP2 absorb inactive and LEDGF integ inh inactive.
`CCCN(CCC)Cc1cc(=O)oc2cc3c(cc12)CCC3` gave NSD2 HMT inh inactive, MBD2 inh inactive, UHRF1 MBD2 ctr 31, Casp6 inh inactive, TDP2 absorb inactive and LEDGF integ inh inactive.
`O=C(/C(=N/N=C/c1ccc(O)c(O)c1)c1ccccc1)c1ccccc1` gave NSD2 HMT inh inactive, MBD2 inh inactive, UHRF1 MBD2 ctr inactive, Casp6 inh 44.3, TDP2 absorb inactive and LEDGF integ inh inactive.
Screening O=C1O[C@@H](c2ccccc2)[C@@H](c2ccccc2)N2[C@@H](c3ccccc3OCCO)[C@]3(C(=O)Nc4ccccc43)[C@@H](C(=O)O)[C@H]12 returned Casp6 inh 36.
`C[C@H](NC(=O)C[C@H]1C=C[C@H](NC(=O)C2CCC2)[C@@H](CO)O1)c1ccccc1` gave Casp6 inh inactive.
`C[C@@H]1COc2cc(N3CCC[C@H]3CO)ccc2S(=O)(=O)N1` gave MBD2 inh inactive, UHRF1 MBD2 ctr inactive, Casp6 inh inactive, TDP2 absorb inactive and LEDGF integ inh inactive.
Screening C[C@@H]1CN([C@H](C)CO)C(=O)c2cc(C3=CCCC3)cnc2O[C@@H]1CN(C)Cc1cccc(F)c1 returned Casp6 inh inactive.
CCCCCC1NC(=O)NC1CCCCCC(=O)O (stereo not drawn) was read as NSD2 HMT inh inactive, MBD2 inh inactive, UHRF1 MBD2 ctr inactive, TDP2 absorb inactive and LEDGF integ inh inactive.
For Cc1ccc(NC(=O)CN(C)C(=O)Cn2ncc(Cl)c(Cl)c2=O)cc1 the results were NSD2 HMT inh inactive, MBD2 inh inactive, UHRF1 MBD2 ctr inactive, Casp6 inh 41, TDP2 absorb inactive and LEDGF integ inh inactive.
CCCCCCc1nnc(NC(=O)c2ccco2)s1 was read as NSD2 HMT inh inactive, MBD2 inh inactive, UHRF1 MBD2 ctr inactive, Casp6 inh inactive, TDP2 absorb inactive and LEDGF integ inh inactive.
For COC(=O)[C@]12C[C@H](CC(=O)NCc3ccc(C)o3)C(=O)N(Cc3ccccc3)C1=C[C@H](C1CCCC1)O[C@@H]2C the results were MBD2 inh inactive, UHRF1 MBD2 ctr inactive, Casp6 inh 66, TDP2 absorb inactive and LEDGF integ inh inactive.
`CC(C)c1ccc(C(=O)NCCCN2CCOCC2)cc1` gave MBD2 inh inactive, UHRF1 MBD2 ctr inactive, Casp6 inh inactive, TDP2 absorb inactive and LEDGF integ inh inactive.
Screening CC1c2cccn2CCN1S(=O)(=O)c1ccc(F)cc1 (stereo not drawn) returned NSD2 HMT inh inactive, MBD2 inh inactive, UHRF1 MBD2 ctr 30, Casp6 inh inactive, TDP2 absorb inactive and LEDGF integ inh inactive.
COCCn1cnc2c(c1=O)c1nc3ccccc3nc1n2/N=C/c1cccc(OC)c1 was read as NSD2 HMT inh inactive, MBD2 inh inactive, UHRF1 MBD2 ctr 24.4, Casp6 inh inactive, TDP2 absorb inactive and LEDGF integ inh inactive.
O=C(COC(=O)c1ccc(Br)o1)Nc1ncc([N+](=O)[O-])s1 was read as NSD2 HMT inh inactive, MBD2 inh inactive, UHRF1 MBD2 ctr inactive, Casp6 inh 48, TDP2 absorb inactive and LEDGF integ inh inactive.
`CC(C)(Oc1ccc(Cl)cc1)C(=O)O` gave MBD2 inh inactive, UHRF1 MBD2 ctr inactive, Casp6 inh inactive, TDP2 absorb inactive and LEDGF integ inh inactive.
`CCOC(=O)c1cn(-c2ccc([N+](=O)[O-])cc2)c2cc(Cl)c([N+](=O)[O-])cc2c1=O` gave NSD2 HMT inh inactive, MBD2 inh inactive, UHRF1 MBD2 ctr inactive, TDP2 absorb inactive and LEDGF integ inh inactive.
`COc1cc(O)c(CC=C(C)C)c(O)c1C(=O)CCc1ccc(O)cc1` gave MBD2 inh inactive, UHRF1 MBD2 ctr 23, Casp6 inh inactive, TDP2 absorb inactive and LEDGF integ inh inactive.
For Cc1ccc(C)c(C(C)NC(=O)c2ccccc2Br)c1 (stereo not drawn) the results were NSD2 HMT inh inactive, MBD2 inh inactive, UHRF1 MBD2 ctr 21.6, Casp6 inh inactive, TDP2 absorb inactive and LEDGF integ inh inactive.
For C[C@H]1CN([C@@H](C)CO)C(=O)c2cc(NC(=O)Nc3ccc(F)cc3)ccc2O[C@@H]1CN(C)C(=O)Nc1ccccc1 the results were Casp6 inh inactive.
For CCOc1ccc(CCNC(=O)C2CC(C)=CCC2C(=O)O)cc1OCC (stereo not drawn) the results were NSD2 HMT inh inactive, MBD2 inh inactive, UHRF1 MBD2 ctr inactive, Casp6 inh 36, TDP2 absorb inactive and LEDGF integ inh inactive.
`O=C(c1cccc(NS(=O)(=O)c2cccc(F)c2)c1)N1CCCC1` gave NSD2 HMT inh inactive, MBD2 inh inactive, UHRF1 MBD2 ctr 21, Casp6 inh inactive, TDP2 absorb inactive and LEDGF integ inh inactive.
For CCN1CCN(C(C(=O)NC2CCCCC2)C2CC2)CC1 (stereo not drawn) the results were MBD2 inh inactive, UHRF1 MBD2 ctr inactive, Casp6 inh inactive, TDP2 absorb inactive and LEDGF integ inh inactive.
For C[C@@H]1CN([C@H](C)CO)C(=O)Cc2cc(NC(=O)c3ccncc3)ccc2O[C@@H]1CN(C)C(=O)Nc1ccccc1 the results were Casp6 inh inactive.

Bioassay records as filed in PubChem.
